Calls of active or inactive are those of the source. The calls are words filed in the database; no cut-off is given here.
How the values were obtained:
P19 [1] = test: Cytotoxicity against mouse P19 cells after 72 hrs by trypan blue exclusion assay; format: functional, cell-based; conditions: P19, 72 h
Summary of the method: (§1)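 Cells were exposed for 72 h to the test agent at increasing concentrations from 10 nM to 20 μM, at 37 °C in humidified 5% CO2. Cells were scraped and resuspended in 0.25% w/v trypan blue in PBS, and dead cells were counted under a light microscope in a Malassez chamber. IC50 is the concentration giving 50% cytotoxicity. Values are mean ± SE of three independent experiments, each run in duplicate.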

B16-F10 = test: Cytotoxicity against mouse B16F10 cells after 72 hrs by trypan blue exclusion assay; format: functional, cell-based; conditions: B16-F10, 72 h; summary of the method: as §1
MCF7 [2] = test: Induction of human MCF7 cell differentiation assessed as lipid accumulation in intracytoplasmic vesicle at 1 uM after 48 hrs by oil red O staining-based light microscopy; format: functional
Summary of the method: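 MCF-7 cells on glass coverslips treated with drug, fixed in 3.7% paraformaldehyde for 1 h at room temperature, and stained with oil red O in 60% isopropanol with hematoxylin counterstain. Dye extracted with isopropanol and read at 510 nm, with control subtracted and the value normalized to SYBR green DNA stain.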

SK-MEL-28 [3] = test: Cell cycle arrest in human SK-MEL-28 cells assessed as accumulation at S phase at 1 uM after 48 hrs by FACS analysis; format: functional
Summary of the method: (§2)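 Cells plated at 250 000 per 100 mm plate and exposed to solvent vehicle or compound for 48 h. Trypsinized cells fixed in 70% ethanol, treated with 100 μg/mL RNase A for 30 min at 37 °C, then stained with 50 μg/mL propidium iodide in 0.25% Tween-20 for 30 min at 37 °C in the dark. DNA content of 1 × 10⁶ cells read by flow cytometry, giving sub-G1, G0/G1, S and G2/M fractions.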

SK-MEL-28 [4] = test: Cell cycle arrest in human SK-MEL-28 cells assessed as accumulation at pre-G1 phase at 1 uM after 48 hrs by FACS analysis; format: functional; summary of the method: as §2
SW-620 = test: Cytotoxicity against human SW620 cells after 72 hrs by trypan blue exclusion assay; format: functional, cell-based; conditions: SW-620, 72 h; summary of the method: as §1
SK-N-SH = test: Cytotoxicity against human SK-N-SH cells after 72 hrs by trypan blue exclusion assay; format: functional, cell-based; summary of the method: as §1
P19 [5] = test: Induction of dendrite out growth in IL-4/GMCSF-stimulated mouse P19 cells assessed as dendrite length at 100 nM after 48 hrs by light microscopy; format: functional
MCF7 [6] = test: Induction of human MCF7 cell differentiation assessed as milk fat accumulation in intracytoplasmic vesicle at 1 uM after 48 hrs by Bligh and Dyer method; format: functional, cell-based
Summary of the method: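 MCF-7 cells (5 million) exposed to vehicle or compound for 48 h, washed three times in PBS. Lipids extracted by the Bligh and Dyer method and triglycerides quantified.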

[7] = Cytotoxicity against mouse TSA cells after 72 hrs by trypan blue exclusion assay; format: functional, cell-based; conditions: TS/A; summary of the method: as §1
KG-1 = test: Cytotoxicity against human KG1 cells after 72 hrs by trypan blue exclusion assay; format: functional, cell-based; conditions: KG-1, 72 h; summary of the method: as §1
SK-MEL-28 [8] = test: Induction of melanogenesis in human SK-MEL-28 cells assessed as cellular melanin content at 1 uM after 48 hrs by spectrophotometry
NB-4 = test: Cytotoxicity against human NB4 cells after 72 hrs by trypan blue exclusion assay; format: functional, cell-based; conditions: NB-4, 72 h; summary of the method: as §1
SK-MEL-28 [9] = test: Cytotoxicity against human SK-MEL-28 cells after 72 hrs by trypan blue exclusion assay; format: functional, cell-based; conditions: SK-MEL-28, 72 h; summary of the method: as §1
MCF7 [10] = test: Cell cycle arrest in human MCF7 cells assessed as accumulation at pre-G1 phase at 1 uM after 48 hrs by FACS analysis; format: functional; summary of the method: as §2
U-937 [11] = test: Cytotoxicity against human U937 cells assessed as modification of cell morphology; format: functional
U-937 [12] = test: Induction of dendrite out growth in IL-4/GMCSF-stimulated human U937 cells assessed as dendrite length at 100 nM after 48 hrs by light microscopy; format: functional
Summary of the method: (§3)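 U937 cells at 1.1 × 10⁶ cells/mL were primed with 10 ng/mL PMA for 48 h in RPMI with 10% heat-inactivated serum. Adherent cells were then given 100 ng/mL IL-4 plus 100 ng/mL GM-CSF or 100 nM compound for 48 h. Dendrite length scored by light microscopy, from none to over 100 μm with a contact network.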

P19 [13] = test: Cytotoxicity against mouse P19 cells assessed as modification of cell morphology; format: functional
MCF7 [14] = test: Cell cycle arrest in human MCF7 cells assessed as accumulation at G1 phase at 1 uM after 48 hrs by FACS analysis; format: functional; summary of the method: as §2
MCF7 [15] = test: Cytotoxicity against human MCF7 cells after 72 hrs by trypan blue exclusion assay; format: functional, cell-based; conditions: MCF7, 72 h; summary of the method: as §1
MCF7 [16] = test: Induction of human MCF7 cell differentiation assessed as stimulation of milk fat globulin expression at 1 uM after 48 hrs by immunocytochemistry; format: functional, cell-based
SK-MEL-28 [17] = test: Cell cycle arrest in human SK-MEL-28 cells assessed as accumulation at G2/M phase at 1 uM after 48 hrs by FACS analysis; format: functional; conditions: in the assay text read “G0/G1 phase” for “G2/M phase”; summary of the method: as §2
[18] = Cytotoxicity against mouse Neuro2a cells after 72 hrs by trypan blue exclusion assay; format: functional, cell-based; conditions: N2a; summary of the method: as §1
U-937 [19] = test: Cytotoxicity against human U937 cells after 72 hrs by trypan blue exclusion assay; format: functional, cell-based; conditions: U-937, 72 h; summary of the method: as §1
SK-MEL-28 [20] = test: Cell cycle arrest in human SK-MEL-28 cells assessed as accumulation at G1 phase at 1 uM after 48 hrs by FACS analysis; format: functional; summary of the method: as §2
P19 [21] = test: Cytotoxicity against mouse P19 cells after 3 days by trypan blue exclusion assay; format: functional, cell-based; conditions: Mus musculus, P19, 72 h; read-out: IC50
Summary of the method: (§4)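 U937 and P19 cells treated with compound. Cell death scored by trypan blue exclusion, with cells scraped, suspended in 0.25% w/v trypan blue in PBS and counted in a Malassez cell. IC50 is the concentration giving 50% cytotoxicity.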

A549 = test: Cytotoxicity against human A549 cells after 72 hrs by trypan blue exclusion assay; format: functional, cell-based; conditions: A549, 72 h; summary of the method: as §1
[22] = Cytotoxicity against human U87 cells after 72 hrs by trypan blue exclusion assay; format: functional, cell-based, U-87MG ATCC; conditions: U-87 MG; summary of the method: as §1
HCT-8 = test: Cytotoxicity against human HCT8 cells after 72 hrs by trypan blue exclusion assay; format: functional, cell-based; conditions: HCT-8, 72 h; summary of the method: as §1
U-937 [23] = test: Induction of dendrite outgrowth in IL-4/GMCSF-stimulated human U937 cells assessed as dendrite length after 48 hrs by light microscopy; format: functional; summary of the method: as §3
MCF7 [24] = test: Cell cycle arrest in human MCF7 cells assessed as accumulation at G2/M phase at 1 uM after 48 hrs by FACS analysis; format: functional; summary of the method: as §2
SK-MEL-28 [25] = test: Effect on human SK-MEL-28 cell morphology assessed as appearance of type 4 melanosomes at 1 uM after 48 hrs by transmission electron microscopy
SK-MEL-28 [26] = test: Effect on human SK-MEL-28 cell morphology assessed as change from fibroblastic to melanocytic morphology at 1 uM after 48 hrs by light microscopy
U-937 [27] = test: Cytotoxicity against human U937 cells after 3 days by trypan blue exclusion assay; format: functional, cell-based; conditions: Homo sapiens, U-937, 72 h; read-out: IC50; summary of the method: as §4
P19 [28] = test: Induction of dendrite outgrowth in IL-4/GMCSF-stimulated mouse P19 cells assessed as dendrite length after 48 hrs by light microscopy; format: functional
SH-SY5Y = test: Cytotoxicity against human SH-SY5Y cells after 72 hrs by trypan blue exclusion assay; format: functional, cell-based; summary of the method: as §1
SK-MEL-28 [29] = test: Induction of melanogenesis in human SK-MEL-28 cells assessed as cellular melanin content at 1 uM after 48 hrs by fluorimetry; format: functional, cell-based; conditions: in the assay text read “by spectrophotometry” for “by fluorimetry”
Summary of the method: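 SK-Mel-28 cells exposed to compound, washed in PBS and pelleted. Pellets of 2 × 10⁶ cells dissolved in 1 M NaOH for 1 h at 80 °C. Melanin read spectrophotometrically at 405 nm.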

MCF7 [30] = test: Cell cycle arrest in human MCF7 cells assessed as accumulation at S phase at 1 uM after 48 hrs by FACS analysis; format: functional; summary of the method: as §2

Compound: CC(C)CCC[C@@H](C)[C@H]1CC[C@H]2[C@@H]3C[C@@H](NCCc4cnc[nH]4)[C@@]4(O)C[C@@H](O)CC[C@]4(C)[C@H]3CC[C@]12C [DENDROGENIN A]
- IC50 (P19 [1]): 1800 nM
- IC50 (B16-F10): 680 nM
- Activity (MCF7 [2]): Active
- Activity (SK-MEL-28 [3]): 7%
- Activity (SK-MEL-28 [4]): 1%
- IC50 (SW-620): 420 nM
- IC50 (SK-N-SH): 2240 nM
- Activity (P19 [5]): 50 um
- Activity (MCF7 [6]): Active
- IC50 [7]: 1280 nM
- IC50 (KG-1): 5530 nM
- Activity (SK-MEL-28 [8]): Active
- IC50 (NB-4): 1320 nM
- IC50 (SK-MEL-28 [9]): 2120 nM
- Activity (MCF7 [10]): 3%
- Activity (U-937 [11]): 40%
- Activity (U-937 [12]): 50 um
- Activity (P19 [13]): 65%
- Activity (MCF7 [14]): 75%
- IC50 (MCF7 [15]): 2310 nM
- Activity (MCF7 [16]): Active
- Activity (SK-MEL-28 [17]): 10%
- IC50 [18]: 2320 nM
- IC50 (U-937 [19]): 790 nM
- Activity (SK-MEL-28 [20]): 82%
- IC50 (P19 [21]): 2400 nM
- IC50 (A549): 2560 nM
- IC50 [22]: 740 nM
- IC50 (HCT-8): 890 nM
- Activity (U-937 [23]): > 200 um
- Activity (MCF7 [24]): 11%
- Activity (SK-MEL-28 [25]): Active
- Activity (SK-MEL-28 [26]): Active
- IC50 (U-937 [27]): 800 nM
- Activity (P19 [28]): > 200 um
- IC50 (SH-SY5Y): 1350 nM
- Activity (SK-MEL-28 [29]): Active
- Activity (MCF7 [30]): 11%
